Each structure is given as a SMILES string. Activity calls are given as the source filed them. The rule behind the calls is not given here.

The term IC50 denotes the concentration needed to halve the response being measured.

Data set [1] concerns the target T1, Bifunctional arginine demethylase and lysyl-hydroxylase JMJD6 (Homo sapiens, UniProt Q6NYC1). The data set is described as follows: Inhibition of His-tagged JMJD6 (unknown origin) expressed in Escherichia coli BL21 (DE3) assessed as increase in H4 arginine 3 symmetrical dimethylation (H4R3me2s) content at 10 uM using core histone as substrate preincubated with enzyme for 10 mins followed by incubation with substrate for 1 hr by immunoblotting analysis. In a few lines:
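Purified bacterially expressed JMJD6 incubated with core histones, with or without compound at 10 μM; product analysed by immunoblot for H4R3me2s with total histone H4 probed alongside.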
For orientation: In western blotting, separated proteins are transferred to a membrane and probed.

Data set [2] has as its target T1, Bifunctional arginine demethylase and lysyl-hydroxylase JMJD6. The data set is described as follows: Inhibition of His-tagged JMJD6 (unknown origin) expressed in Escherichia coli BL21 (DE3) assessed as decrease in demethylase activity by measuring release of formaldehyde using core histone as substrate preincubated with enzyme for 10 mins followed by incubation with substrate for 1 hr measured following 2 hrs incubation with ammonium acetate/acetoacetanilide by fluorescence based analysis. In a few lines: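 Bacterially expressed, purified JMJD6 mixed with core histones, with or without inhibitor across a concentration series; demethylation read as formaldehyde release; IC50 derived from the series; experiment run three times.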

Data set [3] shares this target. Description: Binding affinity to immobilized His-tagged JMJD6 (unknown origin) expressed in Escherichia coli BL21 (DE3) by biacore-binding assay. A general note: SPR reads the build-up and loss of mass on a sensor chip optically.
In a further data set the test system is L02. Description: Cytotoxicity in human LO2 cells assessed as reduction in cell proliferation incubated for 72 hrs by CellTiter 96 AQueous one solution cell proliferation assay. In kind it is cell-based. The conditions noted are these: l02, 72 h.
For data set [4], the target named is T1, Bifunctional arginine demethylase and lysyl-hydroxylase JMJD6. The data set is described as follows: Inhibition of JMJD6 in human HeLa cells assessed as increase in HSP70R469me1 level at 10 uM incubated for 6 hrs by immunoblotting analysis. Format: cell-based. In a few lines: (§1)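 HeLa cells treated with or without compound at 10 μM for 6 h; lysates immunoblotted for H4R3me2s and HSP70R469me1.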

Data set [5] addresses Histone lysine demethylase PHF8 (Homo sapiens) (UniProt Q9UPP1). Description: Inhibition of Flag-tagged PHF8 (unknown origin) expressed in Escherichia coli BL21 (DE3) assessed as formaldehyde release using core histone as substrate preincubated with enzyme for 10 mins followed by incubation with substrate for 1 hr measured following 2 hrs incubation with ammonium acetate/acetoacetanilide by fluorescence based analysis.

For data set [6], the target named is Lysine-specific demethylase 5C (Homo sapiens) (UniProt P41229). Description: Inhibition of Flag-tagged KDM5C (unknown origin) expressed in Escherichia coli BL21 (DE3) assessed as formaldehyde release using core histone as substrate preincubated with enzyme for 10 mins followed by incubation with substrate for 1 hr measured following 2 hrs incubation with ammonium acetate/acetoacetanilide by fluorescence based analysis.

Data set [7] concerns the target T1, Bifunctional arginine demethylase and lysyl-hydroxylase JMJD6. The data set is described as follows: Inhibition of JMJD6 in human HeLa cells assessed as H4R3me2S level at 10 uM incubated for 6 hrs by immunoblotting analysis. Format: cell-based. The method, boiled down:
as §1

Data set [8] concerns the target T2, Lysine-specific demethylase 3A (Homo sapiens) (UniProt Q9Y4C1).
T2 sequence (whole entry): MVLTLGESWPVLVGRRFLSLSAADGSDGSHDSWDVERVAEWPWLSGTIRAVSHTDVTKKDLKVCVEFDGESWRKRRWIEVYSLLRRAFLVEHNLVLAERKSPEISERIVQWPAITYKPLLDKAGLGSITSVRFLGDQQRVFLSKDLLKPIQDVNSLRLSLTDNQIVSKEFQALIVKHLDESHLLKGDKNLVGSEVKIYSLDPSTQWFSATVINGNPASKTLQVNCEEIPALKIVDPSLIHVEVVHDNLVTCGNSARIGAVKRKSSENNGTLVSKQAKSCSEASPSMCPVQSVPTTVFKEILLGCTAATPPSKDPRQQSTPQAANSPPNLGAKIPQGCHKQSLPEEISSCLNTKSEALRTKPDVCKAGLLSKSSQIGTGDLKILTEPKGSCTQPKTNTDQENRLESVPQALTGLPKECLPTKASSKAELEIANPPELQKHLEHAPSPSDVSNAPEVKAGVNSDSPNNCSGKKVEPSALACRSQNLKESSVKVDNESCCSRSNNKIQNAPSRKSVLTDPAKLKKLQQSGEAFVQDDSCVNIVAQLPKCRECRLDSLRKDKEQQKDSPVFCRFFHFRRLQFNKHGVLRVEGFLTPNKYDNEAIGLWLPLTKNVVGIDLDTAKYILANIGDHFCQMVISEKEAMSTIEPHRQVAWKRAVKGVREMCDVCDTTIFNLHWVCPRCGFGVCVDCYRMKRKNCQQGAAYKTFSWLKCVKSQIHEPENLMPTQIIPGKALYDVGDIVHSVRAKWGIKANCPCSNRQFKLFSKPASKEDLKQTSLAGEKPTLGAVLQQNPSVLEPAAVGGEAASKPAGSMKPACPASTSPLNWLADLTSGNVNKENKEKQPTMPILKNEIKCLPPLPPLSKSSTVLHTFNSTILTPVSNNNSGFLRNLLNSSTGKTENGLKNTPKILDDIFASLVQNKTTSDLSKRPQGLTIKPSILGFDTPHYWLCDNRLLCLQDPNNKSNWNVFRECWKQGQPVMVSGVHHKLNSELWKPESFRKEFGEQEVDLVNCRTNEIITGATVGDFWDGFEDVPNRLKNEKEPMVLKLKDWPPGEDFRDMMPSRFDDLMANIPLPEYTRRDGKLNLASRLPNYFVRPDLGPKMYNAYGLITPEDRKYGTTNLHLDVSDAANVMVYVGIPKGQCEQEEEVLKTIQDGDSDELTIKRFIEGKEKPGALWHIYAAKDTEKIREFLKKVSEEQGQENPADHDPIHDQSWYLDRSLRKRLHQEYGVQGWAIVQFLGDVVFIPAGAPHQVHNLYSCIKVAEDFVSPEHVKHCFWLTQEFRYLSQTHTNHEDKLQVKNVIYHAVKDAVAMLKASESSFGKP
The data set is described as follows: Inhibition of Flag-tagged KDM3A (unknown origin) expressed in Escherichia coli BL21 (DE3) assessed as formaldehyde release using core histone as substrate preincubated with enzyme for 10 mins followed by incubation with substrate for 1 hr measured following 2 hrs incubation with ammonium acetate/acetoacetanilide by fluorescence based analysis.

Data set [9] addresses T3, Lysine-specific demethylase 4C (Homo sapiens) (UniProt Q9H3R0).
T3 sequence (whole entry): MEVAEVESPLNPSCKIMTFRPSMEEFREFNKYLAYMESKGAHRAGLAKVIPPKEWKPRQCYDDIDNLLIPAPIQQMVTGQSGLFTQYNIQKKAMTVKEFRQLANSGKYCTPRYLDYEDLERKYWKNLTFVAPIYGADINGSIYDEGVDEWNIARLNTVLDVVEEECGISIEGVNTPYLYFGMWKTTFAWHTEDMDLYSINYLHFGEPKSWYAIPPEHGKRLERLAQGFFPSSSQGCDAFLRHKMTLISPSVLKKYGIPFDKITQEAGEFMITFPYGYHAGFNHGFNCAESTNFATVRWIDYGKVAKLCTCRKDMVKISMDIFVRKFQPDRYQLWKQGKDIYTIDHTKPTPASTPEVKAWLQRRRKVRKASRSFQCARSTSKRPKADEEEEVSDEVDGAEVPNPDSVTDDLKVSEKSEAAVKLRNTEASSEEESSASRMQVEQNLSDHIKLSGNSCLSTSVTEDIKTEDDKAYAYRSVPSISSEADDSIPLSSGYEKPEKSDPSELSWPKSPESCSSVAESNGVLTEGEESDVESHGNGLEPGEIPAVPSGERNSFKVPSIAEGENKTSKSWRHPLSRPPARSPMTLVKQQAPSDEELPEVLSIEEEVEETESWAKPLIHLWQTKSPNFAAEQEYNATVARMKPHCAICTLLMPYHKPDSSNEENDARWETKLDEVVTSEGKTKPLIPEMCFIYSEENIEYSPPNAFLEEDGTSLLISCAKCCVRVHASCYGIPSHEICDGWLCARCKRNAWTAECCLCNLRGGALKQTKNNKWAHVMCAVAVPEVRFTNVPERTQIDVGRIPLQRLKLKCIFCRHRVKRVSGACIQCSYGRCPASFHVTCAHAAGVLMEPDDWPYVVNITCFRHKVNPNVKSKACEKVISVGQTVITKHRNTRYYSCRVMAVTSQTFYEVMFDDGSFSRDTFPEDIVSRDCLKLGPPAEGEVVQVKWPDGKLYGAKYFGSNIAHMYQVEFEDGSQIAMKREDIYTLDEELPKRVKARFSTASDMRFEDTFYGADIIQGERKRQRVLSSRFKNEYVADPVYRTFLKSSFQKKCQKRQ
Description: Inhibition of Flag-tagged KDM4C (unknown origin) expressed in Escherichia coli BL21 (DE3) assessed as formaldehyde release using core histone as substrate preincubated with enzyme for 10 mins followed by incubation with substrate for 1 hr measured following 2 hrs incubation with ammonium acetate/acetoacetanilide by fluorescence based analysis.

Histone lysine demethylase PHF8 (Homo sapiens), sequence (Q9UPP1 whole entry): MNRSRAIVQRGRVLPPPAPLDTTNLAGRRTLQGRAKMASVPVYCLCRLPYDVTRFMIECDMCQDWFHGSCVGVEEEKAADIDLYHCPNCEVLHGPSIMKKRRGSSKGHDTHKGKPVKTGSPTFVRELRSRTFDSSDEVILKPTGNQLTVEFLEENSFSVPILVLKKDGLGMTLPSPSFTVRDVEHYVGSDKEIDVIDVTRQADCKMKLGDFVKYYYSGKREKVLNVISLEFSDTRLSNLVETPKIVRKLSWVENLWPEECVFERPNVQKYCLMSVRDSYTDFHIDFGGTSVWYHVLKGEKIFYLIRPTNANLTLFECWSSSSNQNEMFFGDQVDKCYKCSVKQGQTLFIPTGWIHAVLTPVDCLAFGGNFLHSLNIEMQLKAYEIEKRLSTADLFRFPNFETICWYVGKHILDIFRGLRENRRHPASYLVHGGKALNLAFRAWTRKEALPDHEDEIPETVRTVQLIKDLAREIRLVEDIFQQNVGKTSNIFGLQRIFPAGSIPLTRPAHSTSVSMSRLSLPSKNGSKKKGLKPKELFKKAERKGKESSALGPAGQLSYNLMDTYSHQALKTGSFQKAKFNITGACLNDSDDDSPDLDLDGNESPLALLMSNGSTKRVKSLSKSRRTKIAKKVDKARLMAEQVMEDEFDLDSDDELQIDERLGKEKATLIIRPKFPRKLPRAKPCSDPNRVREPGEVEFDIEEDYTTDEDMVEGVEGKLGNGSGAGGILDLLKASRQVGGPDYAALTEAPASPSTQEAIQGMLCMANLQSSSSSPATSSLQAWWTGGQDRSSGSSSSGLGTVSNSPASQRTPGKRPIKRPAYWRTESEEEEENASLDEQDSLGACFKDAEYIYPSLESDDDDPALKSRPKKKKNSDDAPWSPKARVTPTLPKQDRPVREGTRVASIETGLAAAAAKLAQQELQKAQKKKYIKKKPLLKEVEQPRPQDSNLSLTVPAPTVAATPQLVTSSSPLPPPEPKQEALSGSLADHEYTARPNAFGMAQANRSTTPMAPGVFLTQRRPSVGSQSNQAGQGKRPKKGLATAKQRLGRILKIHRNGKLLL
Lysine-specific demethylase 5C (Homo sapiens), sequence (P41229 whole entry): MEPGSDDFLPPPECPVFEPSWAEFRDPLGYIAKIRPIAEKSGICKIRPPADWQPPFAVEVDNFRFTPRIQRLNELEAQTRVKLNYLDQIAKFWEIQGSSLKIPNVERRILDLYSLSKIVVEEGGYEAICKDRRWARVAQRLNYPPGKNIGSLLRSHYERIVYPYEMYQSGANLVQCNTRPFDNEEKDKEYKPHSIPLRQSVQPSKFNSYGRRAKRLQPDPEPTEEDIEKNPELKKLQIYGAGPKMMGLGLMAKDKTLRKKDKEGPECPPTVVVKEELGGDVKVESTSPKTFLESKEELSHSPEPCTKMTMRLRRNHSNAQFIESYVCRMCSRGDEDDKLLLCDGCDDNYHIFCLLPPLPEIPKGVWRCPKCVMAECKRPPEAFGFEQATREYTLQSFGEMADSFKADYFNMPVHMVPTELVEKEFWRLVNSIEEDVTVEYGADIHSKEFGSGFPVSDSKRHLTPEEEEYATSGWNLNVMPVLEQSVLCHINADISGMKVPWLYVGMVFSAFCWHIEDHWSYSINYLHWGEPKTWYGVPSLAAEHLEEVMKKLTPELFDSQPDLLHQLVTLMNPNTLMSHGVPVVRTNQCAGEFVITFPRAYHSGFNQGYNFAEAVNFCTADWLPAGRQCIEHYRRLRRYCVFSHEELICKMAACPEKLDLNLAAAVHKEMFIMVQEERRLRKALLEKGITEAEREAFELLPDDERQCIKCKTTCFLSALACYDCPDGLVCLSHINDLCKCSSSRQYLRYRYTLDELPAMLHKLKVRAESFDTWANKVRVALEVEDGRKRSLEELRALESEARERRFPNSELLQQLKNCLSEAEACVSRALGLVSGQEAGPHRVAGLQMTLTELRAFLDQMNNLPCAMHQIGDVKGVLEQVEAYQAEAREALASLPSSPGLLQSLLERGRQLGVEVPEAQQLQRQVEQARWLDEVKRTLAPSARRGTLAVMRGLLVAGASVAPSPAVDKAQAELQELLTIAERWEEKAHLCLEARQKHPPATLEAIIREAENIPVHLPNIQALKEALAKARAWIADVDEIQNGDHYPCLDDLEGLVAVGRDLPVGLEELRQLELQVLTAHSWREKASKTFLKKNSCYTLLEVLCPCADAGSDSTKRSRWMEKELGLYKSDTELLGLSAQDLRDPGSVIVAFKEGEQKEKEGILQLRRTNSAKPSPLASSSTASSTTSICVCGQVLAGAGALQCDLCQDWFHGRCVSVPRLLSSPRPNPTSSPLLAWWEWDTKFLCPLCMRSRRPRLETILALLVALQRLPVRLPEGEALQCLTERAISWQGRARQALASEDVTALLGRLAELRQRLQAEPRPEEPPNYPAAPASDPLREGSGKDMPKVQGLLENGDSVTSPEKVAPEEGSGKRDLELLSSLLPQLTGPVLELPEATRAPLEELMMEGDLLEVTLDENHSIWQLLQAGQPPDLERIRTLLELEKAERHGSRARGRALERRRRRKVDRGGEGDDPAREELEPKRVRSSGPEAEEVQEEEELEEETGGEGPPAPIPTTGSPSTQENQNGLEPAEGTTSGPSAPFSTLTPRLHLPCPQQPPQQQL

Regarding `COCCn1cc(OC(C)=O)c2c1nc(C)n1c3ccccc3nc21`, the inhibition entry in data set [1] was “Active”.

As to `COc1ccc2oc(=O)c(-c3csc(C)n3)cc2c1`, the inhibition entry in data set [1] is “Active”.

For the molecule `CCOC(=O)c1csc(NC(=O)c2cc(C)on2)n1`, in data set [1], the inhibition entry was “Active”.

Regarding `COCCN1CCOc2nc3c(C)cccc3cc2C1`, the inhibition entry in [1] was “Active”.

Consider `Cc1ccc2oc(=O)c(-c3nc4cnccc4[nH]3)cc2c1`, for which, in data set [2], the IC50 is 220 nM. For the same molecule, in data set [3], the outcome was Active. Moreover, in the data set on L02, the Activity entry was “Non-Toxic”. Also, the inhibition result in data set [4] and in [1] was “Active” in each case. Also, the inhibition result in data set [5], in data set [6], in data set [7], in data set [8] and in data set [9] was “inactive” throughout.

For the origin of these results see ChEMBL document CHEMBL4312042, “In Silico Discovery of JMJD6 Inhibitors for Cancer Treatment” (ACS Med Chem Lett, 2019).
